Reference: ChEMBL document CHEMBL3763117, “Design, synthesis and biological evaluation of imidazo[2,1-b]thiazole and benzo[d]imidazo[2,1-b]thiazole derivatives as Mycobacterium tuberculosis pantothenate synthetase inhibitors” (Bioorg Med Chem, 2016)
≈ marks a conversion by molar mass, not a printed value. Calls of active or inactive are those of the source. No cut-off for these calls is given here.

Assays:
[1] = target: T1, Pantothenate synthetase (Mycobacterium tuberculosis, UniProt P9WIL5); experiment: Inhibition of Mycobacterium tuberculosis pantothenate synthetase using pantoic acid as substrate and beta-alanine as reactant assessed as NAD+ formation by spectrophotmetry in presence of NADH
T1 sequence (P9WIL5 whole entry): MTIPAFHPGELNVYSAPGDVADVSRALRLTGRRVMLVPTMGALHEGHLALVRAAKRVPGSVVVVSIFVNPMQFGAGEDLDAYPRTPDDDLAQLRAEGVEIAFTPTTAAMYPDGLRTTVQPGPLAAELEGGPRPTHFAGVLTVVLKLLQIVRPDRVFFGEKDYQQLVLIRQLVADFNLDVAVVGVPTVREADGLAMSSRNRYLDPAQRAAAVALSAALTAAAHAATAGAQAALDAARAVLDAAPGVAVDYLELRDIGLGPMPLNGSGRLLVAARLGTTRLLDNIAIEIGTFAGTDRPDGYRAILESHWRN
Method in brief: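 Recombinant MTB PS (panC, Rv3602c) expressed in E. coli BL21(DE3). Coupled assay in 100 mM HEPES pH 7.8: 0.4 mM NADH, 5 mM pantoic acid, 5 mM β-alanine, 10 mM ATP, 10 mM MgCl2, 1 mM phosphoenolpyruvate, with myokinase, pyruvate kinase and lactate dehydrogenase. Compounds were tested from 25 µM downward. Reaction was started with PS; NADH depletion was read at 340 nm at 37 °C, background-corrected.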

[2] = system: Mycobacterium tuberculosis; experiment: Antimycobacterial activity against Mycobacterium tuberculosis H37Rv ATCC 27294 after 7 days by microplate Alamar blue assay; format: functional; settings: H37Rv ATCC 27294, 168 h
Method in brief: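 MABA against M. tuberculosis H37Rv. Inoculum came from LJ medium, resuspended in 7H9-S (7H9, 0.1% casitone, 0.5% glycerol, OADC), adjusted to McFarland No. 1 and diluted 1:20. Two-fold dilutions spanned 50 to 0.78 µg/mL, in duplicate. Plates ran 7 days at 37 °C, then alamar blue was added overnight. MIC was the lowest concentration preventing the blue-to-pink change.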

[3] = Cytotoxicity against mouse RAW264.7 cells assessed as inhibition of cell viability at 50 uM after 72 hrs by MTT assay; format: cell-based; settings: read-out: INH
Method in brief: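 RAW 264.7 mouse macrophages were exposed to compound at 50 µM for 72 h. Viability was read as MTT conversion to formazan.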

[4] = system: Mycobacterium tuberculosis; experiment: Antimycobacterial activity against nutrient starved Mycobacterium tuberculosis H37Rv assessed as reduction in bacterial load at 10 ug/ml incubated for 7 days measured after 28 days by microplate reader analysis; format: functional
Method in brief: (§1)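 H37Rv grown in 7H9/OADC, pelleted, washed twice and resuspended in PBS. It was starved in sealed bottles at 37 °C for 6 weeks. Cultures were exposed to drug at 10 µg/ml for 7 days at 37 °C. Ten-fold dilutions to 10^-6 in 7H9/OADC were plated in triplicate and incubated 28 days at 37 °C without agitation. Wells with visible growth were scored and MPN calculated.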

[5] = system: Mycobacterium marinum; experiment: Antimycobacterial activity against Mycobacterium marinum ATCC BAA-535 infected in Zebra fish model assessed as reduction in bacterial load at 5 mg/kg, po administered for 7 days measured after 14 days by MPN assay; format: functional
Method in brief: (§2)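 Adult zebra fish infected with M. marinum ATCC BAA-535 (grown at 30 °C in Middlebrook 7H9 broth). Oral treatment began 7 days post infection and ran for 7 days. Fish were then sacrificed and homogenised in 7H9 broth. Homogenate was serially diluted to 10^-6, plated in 48-well plates and incubated at 30 °C. Bacterial count was by MPN.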

[6] = system: Mycobacterium tuberculosis; experiment: Antimycobacterial activity against nutrient starved Mycobacterium tuberculosis H37Rv assessed as reduction in bacterial load for 7 days measured after 28 days by microplate reader analysis; format: functional; method in brief: as §1
[7] = system: Mycobacterium marinum; experiment: Antimycobacterial activity against Mycobacterium marinum ATCC BAA-535 infected in Zebra fish model assessed as reduction in bacterial load at 10 mg/kg, po administered for 7 days measured after 14 days by MPN assay; format: functional; method in brief: as §2

SMILES	IC50 [1] [nM]	MIC [2] [µM]	cytotoxicity at 72 h, 50 µM [3] [%]	Activity [4] [deltalog10CFU/ml]	Activity [5] [deltalog10CFU/ml]	MIC [6] [µg/mL]	Activity [7]
Cc1nc2sc3ccccc3n2c1C(=O)NNC(=O)c1ccccc1	1100	35.7 (≈ 12.5 µg/mL)	29.7	–	–	–	–
Cc1nc2sccn2c1C(=O)Nc1ccc(Br)cc1	690	2.32 (≈ 0.78 µg/mL)	32.3	2	–	–	–
Cc1nc2sc3ccccc3n2c1C(=O)Nc1ccc(Br)cc1	520	16.2 (≈ 6.25 µg/mL)	20.9	–	–	–	–
Cc1nc2sccn2c1C(=O)N/N=C/c1ccc(N(C)C)cc1	2500	38.2 (≈ 12.5 µg/mL)	6.75	–	–	–	–
Cc1nc2sc3ccccc3n2c1C(=O)Nc1ccccc1	1030	40.7 (≈ 12.5 µg/mL)	33.2	–	–	–	–
COc1cc(/C=N/NC(=O)c2c(C)nc3sc4ccccc4n23)cc(OC)c1OC	2070	29.4 (≈ 12.5 µg/mL)	16.2	–	–	–	–
CCOc1ccc(NC(=O)c2c(C)nc3sc4ccccc4n23)cc1	2100	42 (≈ 14.7 µg/mL)	52.7	–	–	–	–
CO[C@H]1/C=C/O[C@@]2(C)Oc3c(C)c(O)c4c(O)c(c(/C=N/N5CCN(C)CC5)c(O)c4c3C2=O)NC(=O)/C(C)=C\C=C\[C@H](C)[C@H](O)[C@@H](C)[C@@H](O)[C@@H](C)[C@H](OC(C)=O)[C@@H]1C [RIFAMPIN]	–	–	–	2.1	1.9	0.1 (≈ 0.122 µM)	–
Cc1ccc(C(=O)NNC(=O)c2c(C)nc3sccn23)cc1	4990	5.96 (≈ 1.87 µg/mL)	39.2	2.1	–	–	–
Cc1nc2sc3ccccc3n2c1C(=O)N/N=C/c1ccc(Br)cc1	1020	15.1 (≈ 6.25 µg/mL)	10.1	–	–	–	–
Cc1nc2sc3ccccc3n2c1C(=O)NNC(=O)C1CCCCC1	2910	17.5 (≈ 6.25 µg/mL)	45.4	–	–	–	–
Cc1nc2sc3ccccc3n2c1C(=O)NCc1ccccc1	840	19.4 (≈ 6.25 µg/mL)	6.62	–	–	–	–
Cc1nc2sccn2c1C(=O)NNC(=O)c1ccc(Oc2ccccc2)cc1	1230	7.96 (≈ 3.12 µg/mL)	2.98	–	–	–	–
Cc1nc2sccn2c1C(=O)N/N=C/c1ccccc1	580	23.2 (≈ 6.6 µg/mL)	23.1	–	–	–	–
Cc1nc2sccn2c1C(=O)NCc1ccccc1	1060	11.5 (≈ 3.13 µg/mL)	12.7	–	–	–	–
Cc1nc2sc3ccccc3n2c1C(=O)NNC(=O)c1ccc(Oc2ccccc2)cc1	530	3.53 (≈ 1.56 µg/mL)	10.4	–	–	–	1.5 deltalog10CFU/ml
Cc1nc2sc3ccccc3n2c1C(=O)NNC(=O)c1cccc2ccccc12	1390	15.6 (≈ 6.25 µg/mL)	32	–	–	–	–
Cc1nc2sccn2c1C(=O)NNC(=O)c1cccc2ccccc12	640	17.8 (≈ 6.25 µg/mL)	27.5	–	–	–	–

SMILES	IC50 [1] [nM]	MIC [2] [µM]	cytotoxicity at 72 h, 50 µM [3] [%]	Activity [4] [deltalog10CFU/ml]	Activity [5] [deltalog10CFU/ml]	MIC [6] [µg/mL]	Activity [7]
COc1c(N2C[C@@H]3CCCN[C@@H]3C2)c(F)cc2c(=O)c(C(=O)O)cn(C3CC3)c12 [MOXIFLOXACIN]	–	–	–	–	2.9	0.78 (≈ 1.94 µM)	–
Cc1nc2sccn2c1C(=O)NNC(=O)c1ccccc1	5310	40.1 (≈ 12 µg/mL)	10.3	–	–	–	–
Cc1nc2sccn2c1C(=O)NC1CCCCC1	2000	11.8 (≈ 3.12 µg/mL)	32.1	–	–	–	–
Cc1nc2sccn2c1C(=O)Nc1ccccc1	740	12.1 (≈ 3.12 µg/mL)	14.1	–	–	–	–
Cc1ccc(C(=O)NNC(=O)c2c(C)nc3sc4ccccc4n23)cc1	5830	17.1 (≈ 6.25 µg/mL)	53	–	–	–	–
Cc1nc2sc3ccccc3n2c1C(=O)N/N=C/c1ccc(C(F)(F)F)cc1	5310	16.5 (≈ 6.65 µg/mL)	16.1	–	–	–	–
NNC(=O)c1ccncc1 [ISONIAZID]	> 25000	0.72 (≈ 0.0987 µg/mL)	–	1.1	–	0.05 (≈ 0.365 µM)	1.8 deltalog10CFU/ml
Cc1nc2sc3ccccc3n2c1C(=O)NC1CCCCC1	1020	19.9 (≈ 6.25 µg/mL)	13.4	–	–	–	–
CC1(C)S[C@@H]2[C@H](NC(=O)[C@H](N)c3ccc(O)cc3)C(=O)N2[C@H]1C(=O)O	–	–	–	–	–	–	inactive
COc1ccc(NC(=O)c2c(C)nc3sccn23)cc1	5830	20.7 (≈ 5.96 µg/mL)	58.7	–	–	–	–
Cc1nc2sc3ccccc3n2c1C(=O)N/N=C/c1ccccc1	2150	9.35 (≈ 3.13 µg/mL)	34.6	–	–	–	–
Cc1nc2sccn2c1C(=O)N/N=C/c1ccc(Br)cc1	1200	34.4 (≈ 12.5 µg/mL)	22.2	–	–	–	–
Cc1nc2sccn2c1C(=O)NNC(=O)C1CCCCC1	5380	20.4 (≈ 6.25 µg/mL)	31.2	–	–	–	–
COc1cc(/C=N/NC(=O)c2c(C)nc3sccn23)cc(OC)c1OC	5610	33.4 (≈ 12.5 µg/mL)	1.17	–	–	–	–
CC[C@@H](CO)NCCN[C@@H](CC)CO [ETHAMBUTOL]	> 25000	7.64 (≈ 1.56 µg/mL)	–	–	–	–	–
Cc1nc2sc3ccccc3n2c1C(=O)N/N=C/c1ccc(N(C)C)cc1	1460	4.13 (≈ 1.56 µg/mL)	12.1	–	–	–	–
Cc1nc2sccn2c1C(=O)N/N=C/c1ccc(C(F)(F)F)cc1	670	17.7 (≈ 6.25 µg/mL)	12.8	–	–	–	–
